# Fewer inactive variants are shown than the library holds.
# B1: tRNA (parent)
# chain: GUUCCGUUGGCGUAAUGGUAACGCGUCUCCCUCCUAAGGAGAAGACUGCGGGUUCGAGUCCCGUACGGAACG
# Variants of: B1
# Test: yeast fitness relative to wild type (ratio to wild type); higher = fitter; tRNA-Arg(CCU), competitive growth, 37 C, YPD
# Procedure, shortened: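 Gene amplicons from the start population and from each of six end populations were read by 100-nucleotide paired-end sequencing. Those end populations came from pooled Saccharomyces cerevisiae strains carrying tRNA-Arg(CCU) gene variants at the native locus, competed in YPD at 37°C for 24 hours. Fitness relative to wild type was worked out from changes in genotype frequencies. Genotypes needed ≥ 100 starting reads, and estimates < 0.5 were set to 0.5.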
row,Variant,yeast fitness
1,A14C A36U C60U A69U,≤ 0.5
2,U13G A20G U53G C66U,≤ 0.5
3,A14C C34G C49A C61U,≤ 0.5
4,U13G C22U C31A,0.552
5,A14G A15U G25C C49U,0.619
6,A14C A20C,0.533
7,A14C U16C G44A U54C C61U A69C,≤ 0.5
8,U13C U19A A42C G50C,0.619
9,A14C C27G C46G A65G C66U,≤ 0.5
10,A14C C24U C31G A36U,0.664
11,A14C C29U A36G A45U,0.543
12,A14C A37G A57G,0.625
13,A14C U19A A20C,≤ 0.5
14,A14C G25C G52A C66U,≤ 0.5
15,A14C C34U G39C,0.625
16,A14C A42C C49A A70U,0.588
17,A14C A36U A37G G52A A65U A70C,≤ 0.5
18,U13C U16G A43U,1.02
19,A14C G44A C46A G52A C66U,≤ 0.5
20,U13G U54C G56A,0.563
21,A14C C30A A69U,≤ 0.5

row,Variant,yeast fitness
1,A14C U47C A57C,≤ 0.5
2,U13G G38A,0.781
3,U13G A43G U53A,0.57
4,A14C C31U A36U C55G,≤ 0.5
5,U13C U19C U26C C31A C61G,≤ 0.5
6,A14C C24G G39A A43G,≤ 0.5
7,A14C A15U G17A C27U U32C U35G,≤ 0.5
8,A14C G17C,0.622
9,A14C C34G A43U C62A,0.716
10,A14C C22U C24U U53A,≤ 0.5
11,A14G A15C C46A U64G A65U,≤ 0.5
12,U13G C27U G44A A57U,≤ 0.5
13,A14G A15C U26A G48C C49U U59C,≤ 0.5
14,U13G A20U A42G U59A A65G,≤ 0.5
15,A14C G18C,0.542
16,A14C A37C U54C,≤ 0.5
17,A14C C30U G58A,≤ 0.5
18,A14C U26A C34U C55G,0.519
19,A14C U19G C31G C33U A42G G48A G52A,≤ 0.5
20,U13G G44A A57U,0.617
21,A14C C24U A57G C60U G68C,≤ 0.5

row,Variant,yeast fitness
1,A14C C22G U26G C55A A65G,≤ 0.5
2,A14C G48C,0.658
3,U13G A37C,0.65
4,A14C C24U C31U U53C C61G,≤ 0.5
5,A14C U19G U32A G52C,≤ 0.5
6,U13C U54A C60U,≤ 0.5
7,A14C A43G U59C C62A,≤ 0.5
8,U13C U16G,0.865
9,U13C U47C C62U,0.715
10,A14C U28A U54C G56C G58A,≤ 0.5
11,U13G A43C U54A A57G,≤ 0.5
12,A14C A37G A45C,≤ 0.5
13,U13G C60U,0.747
14,A14C C22U C66U,≤ 0.5
15,A14C G51C U59G,≤ 0.5
16,U13G C24G G51A,≤ 0.5
17,U13G C34U A37U,≤ 0.5
18,A14C A36G G41A G48C U59C,0.7
19,A14C C30A,0.576
20,A14C C30G,0.508
21,A14C C30U,0.622

row,Variant,yeast fitness
1,U13G U26G G52A,≤ 0.5
2,U13C U26C C27G C34U A37U A43G A45G C46U,≤ 0.5
3,U13G A45C G48A,0.898
4,U13G A37C U47A A70G,≤ 0.5
5,U13C U16A A57U,≤ 0.5
6,A14C G18A G48A C60G,0.558
7,U13G A20U A65C,0.594
8,U13G A14U G17A,≤ 0.5
9,A14G A15G U54C,0.569
10,A14G A15C C30U G56C A69C,≤ 0.5
11,A14C G68U,0.583
12,A14C C60G C66U G68A,≤ 0.5
13,A14C G18A A42G C46A,≤ 0.5
14,A14G A15G A37U C55U,≤ 0.5
15,A14C C24A G52A U53A A57C,0.5
16,A14C A15C A21U A57G,≤ 0.5
17,U13G G58C G67C,0.603
18,U13G A42G,0.733
19,U13C U59C C66U G67U,0.576
20,U13G C30A,0.715

# From the RNAGym collection of RNA variant scans (doi:10.1126/science.aae0568)
